How the values were obtained:
[1] = biological target: T1, Broad substrate specificity ATP-binding cassette transporter ABCG2 (Homo sapiens, UniProt Q9UNQ0); experiment: Modulation of ABCG2 (unknown origin) expressed in High Five insect cell vesicle membrane assessed as stimulation of ATPase activity after 20 mins by colorimetric assay
T1 sequence (Q9UNQ0 whole entry): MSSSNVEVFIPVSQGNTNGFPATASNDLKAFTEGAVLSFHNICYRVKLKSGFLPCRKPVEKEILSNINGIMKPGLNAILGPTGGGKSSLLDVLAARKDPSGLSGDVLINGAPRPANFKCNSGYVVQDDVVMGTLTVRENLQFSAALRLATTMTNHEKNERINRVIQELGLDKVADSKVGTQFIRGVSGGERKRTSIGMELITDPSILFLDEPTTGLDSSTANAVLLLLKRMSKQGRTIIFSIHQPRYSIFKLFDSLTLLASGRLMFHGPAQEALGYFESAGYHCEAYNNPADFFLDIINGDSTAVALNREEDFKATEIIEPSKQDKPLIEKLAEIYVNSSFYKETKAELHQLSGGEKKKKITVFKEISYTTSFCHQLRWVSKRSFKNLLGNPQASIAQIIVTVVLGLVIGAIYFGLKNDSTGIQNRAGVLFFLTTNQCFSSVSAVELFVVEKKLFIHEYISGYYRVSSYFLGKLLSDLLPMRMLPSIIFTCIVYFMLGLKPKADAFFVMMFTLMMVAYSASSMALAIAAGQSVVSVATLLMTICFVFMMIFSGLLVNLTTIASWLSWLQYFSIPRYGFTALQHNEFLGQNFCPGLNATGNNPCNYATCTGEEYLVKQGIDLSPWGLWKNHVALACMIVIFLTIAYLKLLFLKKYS
Outline: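 Membrane vesicles from ABCG2-expressing High Five cells were incubated with LCA (0–390 μM) at 37 °C for 20 min in 50 mM MES-Tris pH 6.8 with ouabain, DTT, NaN3, EGTA and KCl, ±0.3 mM vanadate. Liberated Pi was read by molybdate/ascorbate colorimetry at 880 nm. Vi-sensitive activity = activity minus activity with vanadate; mean ± SD of three experiments.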

[2] = biological target: T1, Broad substrate specificity ATP-binding cassette transporter ABCG2; experiment: Modulation of ABCG2 (unknown origin) expressed in H460-MX20 cells assessed as increase in intracellular pheophorbide A accumulation at 20 uM incubated for 1 hr by FACScan flow cytometry; format: cell-based
Outline: (§1)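 Cells held drug-free 7 days. 3 × 10^5 cells were suspended in IMDM with 5% FCS and loaded with pheophorbide A (ex 395/em 670 nm) for 1 h, with or without LCA (20 μM for single-concentration accumulation) or Ko143 3 μM as reference. Read immediately by flow cytometry. Efflux inhibition was run over a concentration range; mean ± SD of three experiments.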

[3] = biological target: T1, Broad substrate specificity ATP-binding cassette transporter ABCG2; experiment: Modulation of human ABCG2 expressed in HEK293/R482 cells assessed as increase in intracellular pheophorbide A accumulation at 20 uM incubated for 1 hr by FACScan flow cytometry; format: cell-based; outline: as §1
[4] = biological target: T1, Broad substrate specificity ATP-binding cassette transporter ABCG2; experiment: Reversal of ABCG2 (unknown origin)-mediated multidrug resistance in human H460-MX20 cells assessed as fold change in topotecan IC50 at 0.5 uM after 72 hrs by MTT assay relative to topotecan IC50; format: cell-based
Outline: (§2)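 Cells held drug-free 7 days, seeded at 5000 per well for 24 h, then exposed 72 h to mitoxantrone or topotecan dilutions with DMSO (≤0.5%), LCA 0.5–3.0 μM, or Ko143 1.0 μM. Viability was read by MTT. IC50 came from fitted dose-response curves of three independent experiments. Fold-reversal = IC50 without modulator divided by IC50 with modulator.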

[5] = biological target: T1, Broad substrate specificity ATP-binding cassette transporter ABCG2; experiment: Reversal of ABCG2 (unknown origin)-mediated multidrug resistance in human H460-MX20 cells assessed as fold change in mitoxantrone IC50 at 1 uM after 72 hrs by MTT assay relative to mitoxantrone IC50; format: cell-based; outline: as §2
[6] = tested on: NCI-H460; experiment: Effect on mitoxantrone-induced cytotoxicity against human H460 cells assessed as fold change in mitoxantrone IC50 at 2 uM after 72 hrs by MTT assay relative to mitoxantrone IC50; format: functional
Outline: (§3)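 Parental S1 colon and H460 lung cancer cells were exposed for 72 h to a mitoxantrone or topotecan concentration series, with or without modulator at 0.5–3.0 μM, and read by MTT. Fold-reversal is IC50 without modulator divided by IC50 with modulator, taken from dose-response curves of three independent experiments.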

[7] = tested on: NCI-H460; experiment: Effect on mitoxantrone-induced cytotoxicity against human H460 cells assessed as fold change in mitoxantrone IC50 at 0.5 uM after 72 hrs by MTT assay relative to mitoxantrone IC50; format: functional; outline: as §3
[8] = biological target: T1, Broad substrate specificity ATP-binding cassette transporter ABCG2; experiment: Reversal of ABCG2 (unknown origin)-mediated multidrug resistance in human S1-M1-80 cells assessed as fold-change in topotecan IC50 at 3 uM after 72 hrs by MTT assay relative to topotecan IC50; format: cell-based; conditions: s1-m1-80, 72 h
Outline: (§4)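 MTT readout in S1-M1-80 colon cancer cells (mitoxantrone-selected, held in 80 μM mitoxantrone, then drug-free 7 days before assay). Cells were seeded at 5000/well for 24 h, then given increasing mitoxantrone or topotecan with DMSO or non-toxic modulator for 72 h at 37 °C. IC50 came from fitted dose-response curves (at least three independent experiments). Fold-reversal = IC50 without modulator ÷ IC50 with modulator.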

[9] = biological target: T1, Broad substrate specificity ATP-binding cassette transporter ABCG2; experiment: Reversal of ABCG2 (unknown origin)-mediated multidrug resistance in human S1-M1-80 cells assessed as fold-change in topotecan IC50 at 2 uM after 72 hrs by MTT assay relative to topotecan IC50; format: cell-based; conditions: s1-m1-80, 72 h; outline: as §4
[10] = tested on: S1; experiment: Effect on topotecan-induced cytotoxicity against human S1 cells assessed as fold change in topotecan IC50 at 3 uM after 72 hrs by MTT assay relative to topotecan IC50; format: functional; outline: as §3
[11] = biological target: T1, Broad substrate specificity ATP-binding cassette transporter ABCG2; experiment: Reversal of ABCG2 (unknown origin)-mediated multidrug resistance in human S1-M1-80 cells assessed as fold-change in mitoxantrone IC50 at 1 uM after 72 hrs by MTT assay relative to mitoxantrone IC50; format: cell-based; conditions: s1-m1-80, 72 h; outline: as §4
[12] = biological target: T1, Broad substrate specificity ATP-binding cassette transporter ABCG2; experiment: Reversal of human ABCG2-mediated multidrug resistance in HEK293/R482 cells assessed as fold-change in topotecan IC50 at 0.5 uM after 72 hrs by CCK8 relative to topotecan IC50; format: cell-based
Outline: (§5)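 Cells were seeded at 5000/well for 24 h, then given colchicine, etoposide, mitoxantrone or topotecan ± non-toxic modulator (0.5–3.0 μM) for 72 h, with DMSO up to 0.5%. IC50 came from fitted curves (mean ± SD, three experiments). Fold-reversal = IC50 without modulator ÷ IC50 with modulator.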

[13] = biological target: T1, Broad substrate specificity ATP-binding cassette transporter ABCG2; experiment: Reversal of human ABCG2-mediated multidrug resistance in HEK293/R482 cells assessed as fold-change in topotecan IC50 at 1 uM after 72 hrs by CCK8 relative to topotecan IC50; format: cell-based; outline: as §5
[14] = tested on: HEK293; experiment: Effect on mitoxantrone-induced cytotoxicity against HEK293 cells assessed as fold change in mitoxantrone IC50 at 2 uM after 72 hrs by CCK8 assay relative to mitoxantrone IC50; format: cell-based; conditions: human, hek293, 72 h
Outline: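 Reversal assay in parental pcDNA-HEK293 and transfected HEK293 lines (ABCB1 for colchicine, ABCC1 for etoposide, ABCG2 for mitoxantrone/topotecan). Substrate drug series was given with or without nontoxic modulator (0.5, 1.0, 2.0 or 3.0 μM) for 72 h, with a CCK-8 read-out. Fold-reversal is substrate IC50 without modulator divided by IC50 with modulator. Three independent experiments.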

EC50 [1]: 14 µM
Activity ([1]; human, 20 min): Dose-dependent effect
Activity [2]: Active
Activity [3]: Active
fold change (FC) [4]: 3.6
fold change (FC) [8]: 32.7
fold change (FC) [9]: 24.7
fold change (FC) [12]: 2.2
fold change (FC) [13]: 3.9
Compound: C=CC(C)(C)c1cc(/C=C/C(=O)c2ccc(O)cc2)c(OC)cc1O [LICOAGROCHACONE A]
fold change (FC) [5]: 13.4
fold change (FC) [6]: 1.1
fold change (FC) [7]: 0.8
fold change (FC) [10]: 0.9
fold change (FC) [11]: 10.8
fold change (FC) [14]: 1

From ChEMBL document CHEMBL4627381, “Licochalcone A Selectively Resensitizes ABCG2-Overexpressing Multidrug-Resistant Cancer Cells to Chemotherapeutic Drugs” (J Nat Prod, 2020)
